Target: T1, S-adenosylmethionine decarboxylase proenzyme (Homo sapiens, UniProt P17707)
T1 sequence (P17707 whole entry): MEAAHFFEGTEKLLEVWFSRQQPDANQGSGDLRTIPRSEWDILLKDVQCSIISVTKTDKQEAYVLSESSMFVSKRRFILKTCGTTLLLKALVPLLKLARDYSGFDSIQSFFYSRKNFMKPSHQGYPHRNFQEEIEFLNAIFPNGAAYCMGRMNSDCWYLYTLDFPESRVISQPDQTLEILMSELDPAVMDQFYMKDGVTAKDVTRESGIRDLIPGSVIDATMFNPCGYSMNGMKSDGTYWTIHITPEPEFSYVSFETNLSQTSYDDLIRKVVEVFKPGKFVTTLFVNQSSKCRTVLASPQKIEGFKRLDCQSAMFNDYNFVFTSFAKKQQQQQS
Experiment: Inhibition of human C-terminal His-tagged AdoMetDC assessed as release of 14CO2 from S-adenosyl-L-[carboxy-14C]methionine
Method in brief: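 Enzyme: human AdoMetDC from a pQE30 plasmid with the (H)6 tag at the C-terminus in place of the terminal -QQQQQS. Expressed in E. coli JM109 with IPTG induction overnight at 15 °C, then purified on Talon resin and Sephadex G-75 in putrescine-containing buffer. Assay used 1 nM enzyme, no inhibitor plus at least five inhibitor concentrations. IC50 came from curve fits of concentration versus % inhibition.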

Row | Compound | IC50 [nM]
1 | Cc1nc2c(N)ncnc2n1[C@@H]1O[C@H](C[S+](C)C)[C@@H](O)[C@H]1O | 3000
2 | CNc1nc2c(N)ncnc2n1[C@@H]1O[C@H](CN(C)CCCCON)[C@@H](O)[C@H]1O | 49

Target: T2, S-adenosylmethionine decarboxylase proenzyme (Homo sapiens) (UniProt P17707)
T2 sequence (whole entry): T1 sequence (P17707 whole entry)
Experiment: Inhibition of human C-terminal His-tagged AdoMetDC assessed as release of 14CO2 from S-adenosyl-L-[carboxy-14C]methionine at 100 uM

Row | Compound | inhibition [%]
3 | CNCCNC[C@H]1O[C@@H](n2cnc3c(N)ncnc32)[C@H](O)[C@@H]1O | < 5
4 | CN(CCCN)C[C@H]1O[C@@H](n2c(-c3ccccc3)nc3c(N)ncnc32)[C@H](O)[C@@H]1O | < 5
5 | CNCCCNC[C@H]1O[C@@H](n2c(-c3ccccc3)nc3c(N)ncnc32)[C@H](O)[C@@H]1O | < 5
6 | Cc1nc2c(N)ncnc2n1[C@@H]1O[C@H](CN(C)CC(N)=O)[C@@H](O)[C@H]1O | < 5
7 | CN(CCN)C[C@H]1O[C@@H](n2cnc3c(N)ncnc32)[C@H](O)[C@@H]1O | < 5
8 | CNCCCNC[C@H]1O[C@@H](n2c(NC)nc3c(N)ncnc32)[C@H](O)[C@@H]1O | < 5
9 | CN(CCCCON)C[C@H]1O[C@@H](n2c(-c3ccccc3)nc3c(N)ncnc32)[C@H](O)[C@@H]1O | < 5
10 | CN(CCON)C[C@H]1O[C@@H](n2c(-c3ccccc3)nc3c(N)ncnc32)[C@H](O)[C@@H]1O | < 5
11 | CNCCNC[C@H]1O[C@@H](n2c(C)nc3c(N)ncnc32)[C@H](O)[C@@H]1O | < 5
12 | CN(CCNC(=N)N)C[C@H]1O[C@@H](n2cnc3c(N)ncnc32)[C@H](O)[C@@H]1O | < 5

Reference: ChEMBL document CHEMBL1140908, “New insights into the design of inhibitors of human S-adenosylmethionine decarboxylase: studies of adenine C8 substitution in structural analogues of S-adenosylmethionine” (J Med Chem, 2009)
